Test results: ChEMBL document CHEMBL1125605 (1991)
Converted amounts (≈) assume the structure as drawn.

Columns and labels:
Assay type in all cases: functional
[1] = test system: E6SM; test: Concentration required to inhibit TK-HSV-1 (VMW1837) induced cytopathogenicity in E6SM cells by 50%.; settings: Homo sapiens
[2] = test system: E6SM; test: Concentration required to inhibit TK-HSV-1 (B2006) induced cytopathogenicity in E6SM cells by 50%.; settings: Homo sapiens
[3] = test system: HEL; test: Concentration required to inhibit CMV (AD-169) induced cytopathogenicity in HEL cells by 50%.; settings: Homo sapiens
[4] = test system: E6SM; test: Concentration required to cause a microscopically detectable alteration of normal cell morphology in E6SM cells; settings: Homo sapiens; read-out: MIC
Outline: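 Uninfected E6SM human embryonic skin-muscle fibroblasts were exposed to compound and examined under the microscope. The value is the minimum concentration that caused a detectable alteration of normal cell morphology.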

[5] = test system: E6SM; test: Concentration required to inhibit HSV-1 (McIntyre) induced cytopathogenicity in E6SM cells by 50%.; settings: Homo sapiens
[6] = test system: HEL; test: Concentration required to inhibit VZV (YS) induced cytopathogenicity in HEL cells by 50%.; settings: Homo sapiens
[7] = test system: HEL; test: Concentration required to inhibit TK-VZV (YSR) induced cytopathogenicity in HEL cells by 50%.; settings: Homo sapiens
[8] = test system: HEL; test: Concentration required to inhibit TK-VZV (07-1) induced cytopathogenicity in HEL cells by 50%.; settings: Homo sapiens
[9] = test system: E6SM; test: Concentration required to inhibit HSV-2(G) induced cytopathogenicity in E6SM cells by 50%.; settings: Homo sapiens
[10] = test system: HEL; test: Concentration required to cause 50% reduction in HEL cell growth.; settings: Homo sapiens; read-out: MIC
Outline: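 Cytotoxicity was measured as inhibition of growth of HEL human embryonic lung fibroblasts. The value is the compound concentration that reduced cell growth by 50%.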

[11] = test system: HEL; test: Concentration required to inhibit VZV (oka) induced cytopathogenicity in HEL cells by 50%.; settings: Homo sapiens
[12] = test system: E6SM; test: oncentration required to inhibit VV induced cytopathogenicity in E6SM cells by 50%.; settings: Homo sapiens
[13] = test system: E6SM; test: Concentration required to inhibit HSV-1 (F) induced cytopathogenicity in E6SM cells by 50%.; settings: Homo sapiens
[14] = test system: E6SM; test: Concentration required to inhibit HSV-2(196) induced cytopathogenicity in E6SM cells by 50%.; settings: Homo sapiens
[15] = test system: HEL; test: Concentration required to inhibit CMV (Davis) induced cytopathogenicity in HEL cells by 50%.; settings: Homo sapiens
[16] = test system: E6SM; test: Concentration required to inhibit HSV-2(lyons) induced cytopathogenicity in E6SM cells by 50%.; settings: Homo sapiens
[17] = test system: E6SM; test: Concentration required to inhibit HSV-1 (KOS) induced cytopathogenicity in E6SM cells by 50%.; settings: Homo sapiens
[18] = test system: E6SM; test: Concentration required to inhibit VSV induced cytopathogenicity in E6SM cells by 50%.; settings: Homo sapiens
Outline: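 Antiviral assay in E6SM human embryonic skin-muscle fibroblasts, with cells infected by vesicular stomatitis virus (VSV) in microtiter plates. Virus-induced cytopathogenicity is assessed. The value is the compound concentration that reduces VSV-induced cytopathogenicity by 50%.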

Row | Compound | MIC [1] [µg/mL] | MIC [2] [µg/mL] | MIC [3] [µg/mL] | minimum cytotoxic concentration (morphology alteration) [4] [µg/mL] | MIC [5] [µg/mL] | MIC [6] [µg/mL] | MIC [7] [µg/mL] | MIC [8] [µg/mL] | MIC [9] [µg/mL] | CC50 (50% cell growth inhibitory concentration) [10] [µg/mL] | MIC [11] [µg/mL] | MIC [12] [µg/mL] | MIC [13] [µg/mL] | MIC [14] [µg/mL] | MIC [15] [µg/mL] | MIC [16] [µg/mL] | MIC [17] [µg/mL] | MIC [18] [µg/mL]
1 | O=c1[nH]c(=O)n([C@H]2C[C@H](O)[C@@H](CO)O2)cc1-c1ccc(Br)s1 | 150 (≈ 385 µM) | 150 (≈ 385 µM) | > 100 | > 400 | 0.02 (≈ 0.0514 µM) | 0.03 (≈ 0.0771 µM) | > 40 | > 40 | 150 (≈ 385 µM) | 155 (≈ 398 µM) | 0.03 (≈ 0.0771 µM) | 70 (≈ 180 µM) | 0.07 (≈ 0.18 µM) | > 200 | > 100 | 150 (≈ 385 µM) | 0.03 (≈ 0.0771 µM) | –
2 | O=c1[nH]c(=O)n([C@H]2C[C@H](O)[C@@H](CO)O2)cc1-c1cccs1 | 150 (≈ 483 µM) | 300 (≈ 967 µM) | 250 (≈ 806 µM) | > 400 | 0.1 (≈ 0.322 µM) | 41 (≈ 132 µM) | > 400 | 180 (≈ 580 µM) | 250 (≈ 806 µM) | > 200 | 18 (≈ 58 µM) | > 400 | 0.2 (≈ 0.644 µM) | 150 (≈ 483 µM) | 250 (≈ 806 µM) | 100 (≈ 322 µM) | 0.45 (≈ 1.45 µM) | –
3 | O=c1[nH]c(=O)n([C@@H]2C[C@H](O)[C@@H](CO)O2)cc1-c1cccs1 | 150 (≈ 483 µM) | > 200 | > 100 | > 400 | – | > 100 | 80 (≈ 258 µM) | 85 (≈ 274 µM) | > 300 | 180 (≈ 580 µM) | 75 (≈ 242 µM) | > 200 | – | 150 (≈ 483 µM) | – | 100 (≈ 322 µM) | > 200 | –
4 | O=c1[nH]c(=O)n([C@H]2C[C@H](O)[C@@H](CO)O2)cc1-c1ccc(Cl)s1 | > 200 | > 200 | > 40 | > 400 | 0.004 (≈ 0.0116 µM) | 0.02 (≈ 0.058 µM) | 65 (≈ 189 µM) | 35 (≈ 102 µM) | > 200 | > 50 | 0.02 (≈ 0.058 µM) | > 200 | 0.04 (≈ 0.116 µM) | > 200 | – | > 200 | 0.02 (≈ 0.058 µM) | –
5 | O=c1[nH]c(=O)n([C@H]2C[C@H](O)[C@@H](CO)O2)cc1-c1ccc(Cl)o1 | 150 (≈ 456 µM) | 150 (≈ 456 µM) | > 100 | > 400 | 0.4 (≈ 1.22 µM) | 3 (≈ 9.13 µM) | > 100 | > 100 | 150 (≈ 456 µM) | 105 (≈ 319 µM) | 2.5 (≈ 7.61 µM) | 45 (≈ 137 µM) | 0.2 (≈ 0.608 µM) | 150 (≈ 456 µM) | > 100 | 150 (≈ 456 µM) | 0.2 (≈ 0.608 µM) | > 200
6 | O=c1[nH]c(=O)n([C@H]2C[C@H](O)[C@@H](CO)O2)cc1-c1ccc(Br)o1 | – | 100 (≈ 268 µM) | > 100 | > 400 | 0.2 (≈ 0.536 µM) | 3 (≈ 8.04 µM) | > 100 | > 100 | 150 (≈ 402 µM) | 125 (≈ 335 µM) | 3 (≈ 8.04 µM) | 70 (≈ 188 µM) | 0.1 (≈ 0.268 µM) | 150 (≈ 402 µM) | > 100 | 300 (≈ 804 µM) | 0.15 (≈ 0.402 µM) | > 200
7 | Nc1nc(=O)n([C@H]2C[C@H](O)[C@@H](CO)O2)cc1-c1cccs1 | > 100 | > 100 | 60 (≈ 194 µM) | > 200 | 0.07 (≈ 0.226 µM) | 4 (≈ 12.9 µM) | 30 (≈ 97 µM) | 8 (≈ 25.9 µM) | 45 (≈ 145 µM) | 45 (≈ 145 µM) | 3 (≈ 9.7 µM) | 20 (≈ 64.7 µM) | 0.4 (≈ 1.29 µM) | 20 (≈ 64.7 µM) | 40 (≈ 129 µM) | 20 (≈ 64.7 µM) | 1.3 (≈ 4.2 µM) | –
8 | Cn1ccnc1-c1cn([C@H]2C[C@H](O)[C@@H](CO)O2)c(=O)[nH]c1=O | > 200 | > 200 | > 400 | > 200 | > 200 | > 400 | > 400 | > 400 | > 200 | > 200 | > 400 | > 200 | > 200 | > 200 | > 400 | > 200 | > 200 | –
9 | O=c1[nH]c(=O)n([C@H]2C[C@H](O)[C@@H](CO)O2)cc1-c1ccco1 | 300 (≈ 1020 µM) | 150 (≈ 510 µM) | > 400 | > 400 | 0.2 (≈ 0.68 µM) | 7 (≈ 23.8 µM) | 220 (≈ 748 µM) | 155 (≈ 527 µM) | 200 (≈ 680 µM) | 100 (≈ 340 µM) | 4 (≈ 13.6 µM) | – | 0.2 (≈ 0.68 µM) | > 400 | > 400 | > 400 | 0.2 (≈ 0.68 µM) | 300 (≈ 1020 µM)
10 | CC1[C@@H](O)[C@@H](CO)O[C@@H]1n1cc(I)c(=O)[nH]c1=O (stereo partly drawn) | 150 (≈ 407 µM) | 300 (≈ 815 µM) | 400 (≈ 1090 µM) | > 400 | 300 (≈ 815 µM) | 10 (≈ 27.2 µM) | 170 (≈ 462 µM) | 90 (≈ 244 µM) | 300 (≈ 815 µM) | > 200 | 15 (≈ 40.7 µM) | > 400 | 300 (≈ 815 µM) | 300 (≈ 815 µM) | – | 300 (≈ 815 µM) | 300 (≈ 815 µM) | 300 (≈ 815 µM)
11 | O=c1[nH]c(=O)n(C2O[C@H](CO)[C@@H](O)[C@@H]2O)cc1-c1cccs1 (stereo partly drawn) | > 400 | > 400 | 250 (≈ 766 µM) | > 400 | 0.07 (≈ 0.215 µM) | 6.5 (≈ 19.9 µM) | > 400 | 370 (≈ 1130 µM) | 20 (≈ 61.3 µM) | > 200 | 5.5 (≈ 16.9 µM) | > 400 | 0.2 (≈ 0.613 µM) | 100 (≈ 306 µM) | 250 (≈ 766 µM) | 20 (≈ 61.3 µM) | 0.2 (≈ 0.613 µM) | –
12 | O=c1[nH]c(=O)n([C@@H]2C[C@@H](O)[C@@H](CO)O2)cc1-c1ccco1 | 70 (≈ 238 µM) | > 200 | > 100 | > 400 | 70 (≈ 238 µM) | 240 (≈ 816 µM) | 240 (≈ 816 µM) | 260 (≈ 884 µM) | 300 (≈ 1020 µM) | 110 (≈ 374 µM) | 210 (≈ 714 µM) | 300 (≈ 1020 µM) | 40 (≈ 136 µM) | 150 (≈ 510 µM) | > 100 | 150 (≈ 510 µM) | 55 (≈ 187 µM) | –
13 | O=c1[nH]c(=O)n([C@H]2C[C@H](O)[C@@H](CO)O2)cc1/C=C/Br [BRIVUDINE] | 4 (≈ 12 µM) | 20 (≈ 60 µM) | 250 (≈ 750 µM) | > 400 | 0.02 (≈ 0.06 µM) | 0.001 (≈ 0.003 µM) | > 40 | > 40 | 20 (≈ 60 µM) | – | 0.001 (≈ 0.003 µM) | 0.07 (≈ 0.21 µM) | 0.02 (≈ 0.06 µM) | > 400 | 250 (≈ 750 µM) | 10 (≈ 30 µM) | 0.02 (≈ 0.06 µM) | 400 (≈ 1200 µM)
